Reference: ChEMBL document CHEMBL3875170, “2-Methyl-4/5-nitroimidazole derivatives potentiated against sexually transmitted Trichomonas: Design, synthesis, biology and 3D-QSAR study” (Eur J Med Chem, 2016)
Converted amounts (≈) assume the structure as drawn.

Assays:
Trichomonas vaginalis [1] = assay: Antiparasitic activity against metronidazole sensitive Trichomonas vaginalis ATCC 33592 after 48 hrs by trypan blue exclusion assay; type: functional; conditions: ATCC 33592, 48 h
Trichomonas vaginalis [2] = assay: Antiparasitic activity against metronidazole resistant Trichomonas vaginalis ATCC 50143 after 48 hrs by trypan blue exclusion assay; type: functional; conditions: ATCC 50143, 48 h
Method in brief: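 T. vaginalis trophozoites ([…]), log phase, grown in TYM with 10% FCS, vitamin mix and penicillin/streptomycin at 37 °C. Test agents from DMSO stocks serially diluted in TYM; DMSO/TYM vehicle controls. Anaerobic incubation at 37 °C with microscopic viability checks from 3 to 48 h by trypan blue exclusion. MIC is the lowest concentration killing all cells by 48 h. Repeated three times.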

[3] = Cytotoxicity against human HeLa cells after 24 hrs by MTT assay; type: toxicity, cell-based
Method in brief: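 HeLa cells seeded at 2 × 10⁴ per well in DMEM with 10% FCS, in triplicate, and held 24 h at 37 °C in 5% CO₂. Exposed to compound dilutions for 24 h; controls received 0.05% DMSO. MTT in PBS pH 7.4 added, formazan dissolved in DMSO, OD540 read. IC50 taken as the concentration killing 50% of cells.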

[4] = Selectivity index, ratio of IC50 for human HeLa cells to MIC for metronidazole sensitive Trichomonas vaginalis ATCC 33592; type: toxicity, cell-based; conditions: read-out: Selectivity Index
Method in brief: (§1)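 SI is HeLa IC50 divided by parasite MIC. HeLa cells seeded at 2 × 10⁴/well in triplicate in DMEM with 10% FCS, 24 h at 37 °C in 5% CO2. Medium then replaced with compound dilutions (0.05% DMSO controls) for 24 h. Viability by MTT read at OD540; IC50 is the concentration killing 50% of cells. MIC from 48 h trypan blue parasite killing in TYM.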

[5] = Selectivity index, ratio of IC50 for human HeLa cells to MIC for metronidazole resistant Trichomonas vaginalis ATCC 50143; type: toxicity, cell-based; conditions: read-out: Selectivity Index; method in brief: as §1
Trichomonas vaginalis [6] = assay: Potency index, ratio of metronidazole MIC to compound MIC for metronidazole resistant Trichomonas vaginalis ATCC 50143; type: functional

CCOC(=O)N1CCN(CC(O)Cn2c([N+](=O)[O-])cnc2C)CC1 (racemic)
MIC (Trichomonas vaginalis [1]): 22.9 µM (≈ 7.82 µg/mL)
MIC (Trichomonas vaginalis [2]): 91.6 µM (≈ 31.3 µg/mL)
IC50 at 24 h [3]: 3670 µM
selectivity ratio [4]: 160
selectivity ratio [5]: 40
Ratio (Trichomonas vaginalis [6]): <=12.7

CCOC(=O)N1CCN(C(=S)SCC(O)Cn2cc([N+](=O)[O-])nc2C)CC1 (racemic)
MIC (Trichomonas vaginalis [1]): 120 µM (≈ 50.1 µg/mL)
MIC (Trichomonas vaginalis [2]): 600 µM (≈ 250 µg/mL)
IC50 at 24 h [3]: 2360 µM
selectivity ratio [4]: 19
selectivity ratio [5]: 4

Cc1ncc([N+](=O)[O-])n1CC(O)CSC(=S)N1CCCC1 (racemic)
MIC (Trichomonas vaginalis [1]): 37.9 µM (≈ 12.5 µg/mL)
MIC (Trichomonas vaginalis [2]): 152 µM (≈ 50.1 µg/mL)
IC50 at 24 h [3]: 1340 µM
selectivity ratio [4]: 35
selectivity ratio [5]: 9
Ratio (Trichomonas vaginalis [6]): 2.5 - 12.6

Cc1ncc([N+](=O)[O-])n1CC(O)CN1CCN(c2ccccc2F)CC1 (racemic)
MIC (Trichomonas vaginalis [1]): 43 µM (≈ 15.6 µg/mL)
MIC (Trichomonas vaginalis [2]): 344 µM (≈ 125 µg/mL)
IC50 at 24 h [3]: > 5000 µM
selectivity ratio [4]: > 116
selectivity ratio [5]: > 14
Ratio (Trichomonas vaginalis [6]): <=12.7

Cc1ncc([N+](=O)[O-])n1CC(O)Cn1cnc2ccccc21 (racemic)
MIC (Trichomonas vaginalis [1]): 25.9 µM (≈ 7.82 µg/mL)
MIC (Trichomonas vaginalis [2]): 83 µM (≈ 25 µg/mL)
IC50 at 24 h [3]: 4530 µM
selectivity ratio [4]: 181
selectivity ratio [5]: 54
Ratio (Trichomonas vaginalis [6]): <=12.7

Cc1ncc([N+](=O)[O-])n1CC(O)CSC(=S)N1CCCCCC1 (racemic)
MIC (Trichomonas vaginalis [1]): 34.9 µM (≈ 12.5 µg/mL)
MIC (Trichomonas vaginalis [2]): 69.8 µM (≈ 25 µg/mL)
IC50 at 24 h [3]: 411 µM
selectivity ratio [4]: 11
selectivity ratio [5]: 6
Ratio (Trichomonas vaginalis [6]): 2.5 - 12.6

CCN(C)C(=S)SCC(O)Cn1c([N+](=O)[O-])cnc1C (stereo not drawn)
MIC (Trichomonas vaginalis [1]): 24.6 µM (≈ 7.82 µg/mL)
MIC (Trichomonas vaginalis [2]): 393 µM (≈ 125 µg/mL)
IC50 at 24 h [3]: 4150 µM
selectivity ratio [4]: 169
selectivity ratio [5]: 10

Cc1ncc([N+](=O)[O-])n1CC(O)Cn1cnc([N+](=O)[O-])c1 (racemic)
MIC (Trichomonas vaginalis [1]): 26.4 µM (≈ 7.81 µg/mL)
MIC (Trichomonas vaginalis [2]): 106 µM (≈ 31.3 µg/mL)
IC50 at 24 h [3]: > 5000 µM
selectivity ratio [4]: > 192
selectivity ratio [5]: > 47
Ratio (Trichomonas vaginalis [6]): <=12.7

Cc1ncc([N+](=O)[O-])n1CC(O)CN1CCCC(C)C1 (racemic)
MIC (Trichomonas vaginalis [1]): 22.2 µM (≈ 6.26 µg/mL)
MIC (Trichomonas vaginalis [2]): 88.7 µM (≈ 25 µg/mL)
IC50 at 24 h [3]: > 5000 µM
selectivity ratio [4]: > 227
selectivity ratio [5]: > 56
Ratio (Trichomonas vaginalis [6]): <=12.7

Cc1ncc([N+](=O)[O-])n1CC(O)Cn1nccn1 (racemic)
MIC (Trichomonas vaginalis [1]): 31 µM (≈ 7.82 µg/mL)
MIC (Trichomonas vaginalis [2]): 49.6 µM (≈ 12.5 µg/mL)
IC50 at 24 h [3]: > 5000 µM
selectivity ratio [4]: > 161
selectivity ratio [5]: > 102
Ratio (Trichomonas vaginalis [6]): <=12.7

Cc1nc([N+](=O)[O-])cn1CC(O)CSC(=S)N1CCN(c2cccc(Cl)c2Cl)CC1 (racemic)
MIC (Trichomonas vaginalis [1]): 25.5 µM (≈ 12.5 µg/mL)
MIC (Trichomonas vaginalis [2]): 510 µM (≈ 250 µg/mL)
IC50 at 24 h [3]: 724 µM
selectivity ratio [4]: 30
selectivity ratio [5]: 2

Cc1nc([N+](=O)[O-])cn1CC(O)CSC(=S)N1CCN(c2ccccc2)CC1 (racemic)
MIC (Trichomonas vaginalis [1]): 22.7 µM (≈ 9.56 µg/mL)
MIC (Trichomonas vaginalis [2]): 297 µM (≈ 125 µg/mL)
IC50 at 24 h [3]: > 5000 µM
selectivity ratio [4]: > 227
selectivity ratio [5]: > 16
Ratio (Trichomonas vaginalis [6]): <=12.7

Cc1ncc([N+](=O)[O-])n1CC(O)CSC(=S)N1CCN(c2ncccn2)CC1 (racemic)
MIC (Trichomonas vaginalis [1]): 29.6 µM (≈ 12.5 µg/mL)
MIC (Trichomonas vaginalis [2]): 29.6 µM (≈ 12.5 µg/mL)
IC50 at 24 h [3]: 2040 µM
selectivity ratio [4]: 69
selectivity ratio [5]: 69
Ratio (Trichomonas vaginalis [6]): 12.3

Cc1ncc([N+](=O)[O-])n1CC(O)CN1CCN(c2cccc(Cl)c2)CC1 (racemic)
MIC (Trichomonas vaginalis [1]): 132 µM (≈ 50.1 µg/mL)
MIC (Trichomonas vaginalis [2]): 330 µM (≈ 125 µg/mL)
IC50 at 24 h [3]: 1440 µM
selectivity ratio [4]: 10
selectivity ratio [5]: 4
Ratio (Trichomonas vaginalis [6]): <=12.7

Cc1ncc([N+](=O)[O-])n1CC(O)CSC(=S)N1CCCCC1 (racemic)
MIC (Trichomonas vaginalis [1]): 72.7 µM (≈ 25 µg/mL)
MIC (Trichomonas vaginalis [2]): 145 µM (≈ 50.1 µg/mL)
IC50 at 24 h [3]: 1400 µM
selectivity ratio [4]: 19
selectivity ratio [5]: 9
Ratio (Trichomonas vaginalis [6]): 2.5 - 12.6

CCN1CCN(CC(O)Cn2cc([N+](=O)[O-])nc2C)CC1 (racemic)
MIC (Trichomonas vaginalis [1]): 337 µM (≈ 100 µg/mL)
IC50 at 24 h [3]: > 5000 µM
selectivity ratio [4]: > 14

Cc1ncc([N+](=O)[O-])n1CC(O)CN1CCCCC1 (racemic)
MIC (Trichomonas vaginalis [1]): 23.3 µM (≈ 6.26 µg/mL)
MIC (Trichomonas vaginalis [2]): 187 µM (≈ 50.1 µg/mL)
IC50 at 24 h [3]: > 5000 µM
selectivity ratio [4]: > 217
selectivity ratio [5]: > 26
Ratio (Trichomonas vaginalis [6]): <=12.7

Cc1ncc([N+](=O)[O-])n1CC(O)CSC(=S)N1CCN(c2ccccn2)CC1 (racemic)
MIC (Trichomonas vaginalis [1]): 29.6 µM (≈ 12.5 µg/mL)
MIC (Trichomonas vaginalis [2]): 148 µM (≈ 62.6 µg/mL)
IC50 at 24 h [3]: 2970 µM
selectivity ratio [4]: 100
selectivity ratio [5]: 20
Ratio (Trichomonas vaginalis [6]): <=12.7

Cc1ncc([N+](=O)[O-])n1CC(O)CN1CCC(C)CC1 (racemic)
MIC (Trichomonas vaginalis [1]): 44.3 µM (≈ 12.5 µg/mL)
MIC (Trichomonas vaginalis [2]): 177 µM (≈ 50.1 µg/mL)
IC50 at 24 h [3]: > 5000 µM
selectivity ratio [4]: > 113
selectivity ratio [5]: > 28
Ratio (Trichomonas vaginalis [6]): <=12.7
